{"source": "ChEMBL document CHEMBL1139000", "about": "“N-Glycosyl-thiophene-2-carboxamides: effects on endothelial cell growth in the presence and absence of bFGF--a significant increase in potency using per-O-acetylated sugar analogues” (2006)", "key": {"AEC [1]": {"system": "AEC", "assay": "Antiproliferative activity against 10% FBS-induced BAEC at 500 uM after 24 hrs assessed by inhibition of [3H]thymidine uptake relative to control", "type": "functional, Bos taurus", "parameters": "scale not given: the % may be the effect or the level left", "method_in_brief": "(§1)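 Bovine aortic endothelial cells seeded at 30,000 cells/well in complete medium (10% foetal bovine serum) and allowed 24 h adhesion. Compounds then added and cells cultured 20 h at 37 °C, 5% CO2. [3H]thymidine pulse for a further 4 h (24 h total exposure). Cells lysed with 0.1 N NaOH and incorporated label counted by scintillation. Values are % of control-treated cells, mean ± SEM of three separate experiments, each in triplicate.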"}, "AEC [2]": {"system": "AEC", "assay": "Antiproliferative activity against 10% FBS-induced BAEC at 100 uM after 24 hrs assessed by inhibition of [3H]thymidine uptake", "type": "functional, Bos taurus", "parameters": "scale not given: the % may be the effect or the level left", "method_in_brief": "as §1"}, "AEC [3]": {"system": "AEC", "assay": "Antiproliferative activity against 10% FBS-induced BAEC at 500 uM after 24 hrs assessed by inhibition of [3H]thymidine uptake", "type": "functional, Bos taurus", "parameters": "scale not given: the % may be the effect or the level left", "method_in_brief": "as §1"}, "AEC [4]": {"system": "AEC", "assay": "Antiproliferative activity against 10% FBS-induced BAEC upto 80 uM after 24 hrs assessed by inhibition of [3H]thymidine uptake", "type": "functional, cell-based", "settings": "Bos taurus", "method_in_brief": "as §1"}, "AEC [5]": {"system": "AEC", "assay": "Antiproliferative activity against bFGF-stimulated BAEC at 80 uM after 48 hrs assessed by inhibition of [3H]thymidine uptake", "type": "functional, cell-based", "settings": "Bos taurus", "method_in_brief": "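BAECs seeded at 30,000 cells/well and starved 24 h in 0.5% foetal bovine serum. Then incubated 48 h with bFGF (10 ng/mL) with or without compound. [3H]thymidine (2 µCi/mL) added for the last 4 h. Lysis in 0.1 N NaOH, scintillation counting. Triplicate values from three separate experiments; Student's t test against control and against bFGF treatment.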"}, "AEC [6]": {"system": "AEC", "assay": "Antiproliferative activity against 10% FBS-induced BAEC at 3.3 uM after 24 hrs assessed by inhibition of [3H]thymidine uptake", "type": "functional, cell-based", "settings": "Bos taurus", "method_in_brief": "as §1"}, "AEC [7]": {"system": "AEC", "assay": "Antiproliferative activity against 10% FBS-induced BAEC at 80 uM after 24 hrs assessed by inhibition of [3H]thymidine uptake", "type": "functional, Bos taurus", "parameters": "scale not given: the % may be the effect or the level left", "method_in_brief": "as §1"}, "AEC [8]": {"system": "AEC", "assay": "Antiproliferative activity against 10% FBS-induced BAEC at 16 uM after 24 hrs assessed by inhibition of [3H]thymidine uptake", "type": "functional, Bos taurus", "parameters": "scale not given: the % may be the effect or the level left", "method_in_brief": "as §1"}}, "note": "Active and inactive are the calls of the source. The calls are words filed in the database; no cut-off is given here.", "data": [{"compound": "O=C(N[C@@H]1O[C@H](CO)[C@@H](O)[C@H](O)[C@H]1O)c1sccc1Br", "values": [{"measurement": "Activity", "setting": "AEC [1]", "value": 75.4, "unit": "%"}, {"measurement": "Activity", "setting": "AEC [2]", "value": 10, "unit": "%"}, {"measurement": "Activity", "setting": "AEC [3]", "value": 25, "unit": "%"}]}, {"compound": "CCc1ccc(C(=O)N[C@@H]2O[C@H](CO)[C@@H](O)[C@H](O)[C@H]2O)s1", "values": [{"measurement": "Activity", "setting": "AEC [1]", "value": 80.3, "unit": "%"}, {"measurement": "Activity", "setting": "AEC [4]", "value": "inactive"}]}, {"compound": "C#Cc1csc(C(=O)N[C@@H]2O[C@H](CO)[C@@H](O)[C@H](O)[C@H]2O)c1", "values": [{"measurement": "Activity", "setting": "AEC [1]", "value": 71, "unit": "%"}]}, {"compound": "O=C(N[C@@H]1O[C@H](CO)[C@@H](O)[C@H](O)[C@H]1O)c1ccc(Br)s1", "values": [{"measurement": "Activity", "setting": "AEC [1]", "value": 65, "unit": "%"}]}, {"compound": "Cc1ccc(C(=O)N[C@@H]2O[C@H](CO)[C@@H](O)[C@H](O)[C@H]2O)s1", "values": [{"measurement": "Activity", "setting": "AEC [1]", "value": 83, "unit": "%"}]}, {"compound": "CCc1ccc(C(=O)N[C@@H]2O[C@H](COC(C)=O)[C@@H](OC(C)=O)[C@H](OC(C)=O)[C@H]2OC(C)=O)s1", "values": [{"measurement": "Activity", "setting": "AEC [5]", "value": "Active"}, {"measurement": "Activity", "setting": "AEC [6]", "value": "inactive"}, {"measurement": "Activity", "setting": "AEC [7]", "value": 41, "unit": "%"}, {"measurement": "Activity", "setting": "AEC [8]", "value": 21, "unit": "%"}]}, {"compound": "C#Cc1ccsc1C(=O)N[C@@H]1O[C@H](CO)[C@@H](O)[C@H](O)[C@H]1O", "values": [{"measurement": "Activity", "setting": "AEC [1]", "value": 79.75, "unit": "%"}]}, {"compound": "Cc1ccsc1C(=O)N[C@@H]1O[C@H](CO)[C@@H](O)[C@H](O)[C@H]1O", "values": [{"measurement": "Activity", "setting": "AEC [1]", "value": 84, "unit": "%"}]}, {"compound": "O=C(N[C@@H]1O[C@H](CO)[C@@H](O)[C@H](O)[C@H]1O)c1cccs1", "values": [{"measurement": "Activity", "setting": "AEC [1]; Bos taurus", "value": "inactive"}]}]}
